{
  "source": "paper PMC6506245",
  "about": "(Science Advances, 2019)",
  "key": {"β-cat [1]": {"target": "T1, β-cat (Homo sapiens, UniProt P35222)", "T1 sequence (P35222 1-781)": "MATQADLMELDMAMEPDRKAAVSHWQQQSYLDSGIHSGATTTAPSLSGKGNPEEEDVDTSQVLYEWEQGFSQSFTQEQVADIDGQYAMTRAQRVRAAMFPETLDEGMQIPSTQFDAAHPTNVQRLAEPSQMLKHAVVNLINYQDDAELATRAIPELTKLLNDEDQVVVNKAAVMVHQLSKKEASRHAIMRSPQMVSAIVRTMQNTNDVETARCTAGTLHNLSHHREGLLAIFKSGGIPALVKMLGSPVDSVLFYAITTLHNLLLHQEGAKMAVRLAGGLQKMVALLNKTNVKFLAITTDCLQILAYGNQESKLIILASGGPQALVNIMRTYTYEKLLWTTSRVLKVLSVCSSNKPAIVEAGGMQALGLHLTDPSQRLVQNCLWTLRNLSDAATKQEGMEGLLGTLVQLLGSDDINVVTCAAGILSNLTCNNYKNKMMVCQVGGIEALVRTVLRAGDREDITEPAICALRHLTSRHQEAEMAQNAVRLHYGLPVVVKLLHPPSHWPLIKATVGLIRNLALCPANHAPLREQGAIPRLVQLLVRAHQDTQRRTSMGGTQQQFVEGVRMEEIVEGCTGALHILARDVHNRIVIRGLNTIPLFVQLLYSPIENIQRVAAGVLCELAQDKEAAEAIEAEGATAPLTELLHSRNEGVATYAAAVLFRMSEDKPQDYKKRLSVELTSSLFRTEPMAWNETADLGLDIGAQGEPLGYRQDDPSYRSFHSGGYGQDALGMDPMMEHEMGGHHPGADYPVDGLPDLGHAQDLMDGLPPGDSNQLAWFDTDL", "test": "HTRF binding assay"}, "β-cat [2]": {"target": "T1, β-cat", "test": "ALPHA binding assay"}, "Colo320DM cells": {"tested_on": "Colo320DM cells", "test": "Colo320DM cell viability assay", "assay_type": "cell-based, human", "details": "read-out: IC50, growth of Colo320DM, 72 h"}, "Plasma stability assay": {"test": "Plasma stability assay", "assay_type": "in vitro ADME, BALB/c nude mice", "details": "BALB/c nude, mouse"}, "PK profiling in mice": {"test": "PK profiling in mice", "assay_type": "in vivo, BALB/c mice"}, "[3]": {"test": "Dose-escalating toxicity study", "assay_type": "in vivo, BALB/c mice", "in_short": "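BALB/c mice received vehicle control or test compound at 10, 15 or 20 mg/kg by i.p. injection, once daily for 14 days. Serum chemistry and hematology were done after the 2-week treatment and compared with vehicle-treated animals.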"}, "[4]": {"target": "histidine-tagged β-catenin (β-cat) protein (UniProt P35222)", "test": "AlphaScreen or HTRF"}},
  "note": "Where two headings read alike, the source gives them in different places. Bridge positions count the residues as written; N and C are the ends. Square brackets hold non-standard residues; d marks the D form. Peptide text beside a SMILES is read from it. * marks the point of attachment. Biotin = O=C1N[C@H]2[C@H](CS[C@H]2CCCCC(=O)*)N1; 2Nal = N[C@@H](Cc1ccc2ccccc2c1)C(=O)O; S5 = C=CCCC[C@](C)(N)C(=O)O",
  "data": [
    {"compound": "CC[C@H](C)[C@H](NC(=O)[C@H](CC(=O)O)NC(=O)[C@H](CCCNC(=N)N)NC(=O)[C@H](CC(C)C)NC(=O)[C@@H](NC(=O)[C@H](CCC(N)=O)NC(=O)[C@H](CC(C)C)NC(=O)[C@H](CO)NC(=O)[C@H](CCCNC(=N)N)NC(=O)[C@H](CCC(=O)O)NC(=O)[C@H](CCCNC(=N)N)NC(=O)[C@H](Cc1c[nH]cn1)NC(=O)[C@H](CCC(=O)O)NC(=O)[C@H](CC(C)C)NC(=O)[C@H](CCC(N)=O)NC(=O)[C@H](CCC(=O)O)NC(=O)[C@H](CCC(N)=O)NC(=O)[C@H](CO)NC(=O)[C@H](CC(C)C)NC(=O)CCCC[C@@H]1SC[C@@H]2NC(=O)N[C@@H]21)[C@@H](C)O)C(=O)N[C@@H](CCC(N)=O)C(=O)N[C@@H](CCCNC(=N)N)C(=O)N[C@@H](CCSC)C(=O)N[C@@H](CC(C)C)C(=O)N[C@@H](Cc1ccccc1)C(=O)O", "note": "[BCL9-HD2A] (Biotin-LSQEQLEHRERSLQTLRDIQRMLF-OH)", "values": [
      {"measurement": "Kd", "setting": "β-cat [1]", "result": 38.3, "unit": "nM"},
      {"measurement": "Kd", "setting": "β-cat [2]", "result": 14.3, "unit": "nM"}
    ]},
    {"compound": "O=C1[C@H](Cc2ccc(O)cc2)N2C(=O)CCN(C(=O)NCc3ccccc3)[C@H]2CN1Cc1cccc2ccccc12", "note": "[ICG-001]", "values": [
      {"measurement": "IC50", "setting": "Colo320DM cells; CellTiter-Glo", "result": 15, "unit": "µM"}
    ]},
    {"compound": "Cc1cc(-c2ncc(CC(=O)Nc3ccc(-c4cnccn4)cn3)cc2C)ccn1", "note": "[LGK-974]", "values": [
      {"measurement": "IC50", "setting": "Colo320DM cells; Homo sapiens, COLO 320DM", "result": 18.5, "unit": "µM"}
    ]},
    {"compound": "CCN(CC)CCOC(=O)c1ccc(N)cc1", "note": "[Procaine, reference compound]", "values": [
      {"measurement": "remaining at 1 h, 2 µM", "setting": "Plasma stability assay", "result": 0.02, "unit": "%"}
    ]},
    {"compound": "CCCC[C@H](NC(=O)[C@H](CCCNC(=N)N)NC(=O)[C@H](CCC(N)=O)NC(=O)[C@@H](NC(=O)[C@]1(C)CCCC=CCCC[C@](C)(NC(=O)[C@H](CC(C)C)NC(=O)[C@H](CO)NC(=O)[C@H](CCCNC(=N)N)NC(=O)[C@H](CCC(=O)O)NC(=O)[C@H](CCCNC(=N)N)NC(=O)[C@H](Cc2c[nH]cn2)NC(=O)[C@H](CCC(=O)O)NC(=O)[C@H](CC(C)C)NC(=O)[C@H](CCC(N)=O)NC(=O)[C@H](CCC(=O)O)NC(=O)[C@H](CCC(N)=O)NC(=O)[C@H](CO)NC(=O)[C@H](CC(C)C)NC(C)=O)C(=O)N[C@@H]([C@@H](C)O)C(=O)N[C@@H](CC(C)C)C(=O)N[C@@H](CCCNC(=N)N)C(=O)N1)[C@@H](C)CC)C(=O)N[C@@H](CC(C)C)C(=O)N[C@@H](Cc1ccccc1)C(N)=O", "note": "[SAH-BCL9B]", "values": [
      {"measurement": "Kd", "setting": "β-cat [1]", "result": 192, "unit": "nM"},
      {"measurement": "Kd", "setting": "β-cat [2]", "result": 142, "unit": "nM"}
    ]},
    {"compound": "CC[C@H](C)[C@@H]1NC(=O)[C@@](C)(NC(=O)[C@H](CCCNC(=N)N)NC(=O)[C@H](CC(C)C)NC(=O)[C@@H](NC(=O)[C@H](CCC(N)=O)NC(=O)[C@H](CC(C)C)NC(C)=O)[C@@H](C)O)CCCC=CCCC[C@@](C)(C(=O)N[C@@H](CC(C)C)C(=O)N[C@@H](Cc2ccc3ccccc3c2)C(N)=O)NC(=O)[C@H](CCCNC(=N)N)NC(=O)[C@H](CCC(N)=O)NC1=O", "note": "[hsBCL9CT-24] (Ac-LQTLR[S5]IQR[S5]L[2Nal]-NH2; staple 6-10)", "values": [
      {"measurement": "Kd", "setting": "β-cat [2]", "result": 4.73, "unit": "nM"},
      {"measurement": "IC50", "setting": "Colo320DM cells; CellTiter-Glo", "result": 1.45, "unit": "µM"},
      {"measurement": "bioavailability", "setting": "PK profiling in mice; BALB/c, mouse, plasma, sc, 10 mg/kg", "result": 56, "unit": "%"},
      {"measurement": "Terminal t1/2", "setting": "PK profiling in mice; i.m. 5 mg/kg, BALB/c mice n = 2, table S2A", "result": 10.6, "unit": "h"},
      {"measurement": "survival in toxicity study", "setting": "[3]; 10, 15, or 20 mg/kg i.p., QD over 14 days", "result": "All animals survived the duration of study"},
      {"measurement": "serum chemistry and hematology versus vehicle control", "setting": "[3]; after a 2-week treatment period, 20 mg/kg QD (fig. S4I)", "result": "no difference"},
      {"measurement": "toxicity in brain, lung, kidney, liver, heart, and spleen tissues by histology", "setting": "[3]; i.p. QD over 14 days (fig. S4C: 10 mg/kg)", "result": "minimal toxicity"},
      {"measurement": "half-life at 2 µM", "setting": "Plasma stability assay", "result": 308, "unit": "min"}
    ]},
    {"compound": "hsBCL9CT-24 (hydrocarbon-stapled BCL9-HD2 peptide)", "values": [
      {"measurement": "Kd", "setting": "[4]", "result": 4.21, "unit": "nM"}
    ]}
  ]
}
